Active and inactive are the calls of the source. No cut-off for these calls is given here.
Experiments:
[1] = test system: Monkey; assay: Effect on Inhibition of Sidman avoidance in squirrel monkeys was determined; type: functional; details: in Saimiri
In short: (§1)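 Sidman avoidance in mature squirrel monkeys; oral dosing at three doses, four animals per dose; ED50 with SEM derived from the dose-response.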

[2] = test system: Monkey; assay: Effect on EPS liability in squirrel monkeys sensitized to haloperidol at 2.5 mg/kg; A=Active; type: functional, organism-based; parameters: dose 2.5 mg/kg; details: Cercopithecidae
[3] = test system: Rattus norvegicus; assay: Inhibition of locomotor activity in rats after peroral administration of the compound.; type: functional; details: po
[4] = test system: Rattus norvegicus; assay: Inhibition of dopamine neuronal firing in the anesthetized rats after ip administration at a dose 2.5 mg/kg; type: functional; details: route intraperitoneal
In short: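 Zona compacta DA cells of substantia nigra recorded extracellularly in chloral-anesthetized rats, identified by waveform and firing pattern, with recording sites confirmed histologically. Drug given at 2.5 mg/kg ip via an indwelling catheter. Baseline was the mean rate over the 2 min before injection. Effect was the mean over the 1-min period of maximal inhibition.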

[5] = test system: Rattus norvegicus; assay: Reversal of 6-OHDA-induced depression in rats, after sc injection after dosing for a period of 30 min; type: functional; details: 0.5 h
In short: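 Rats pretreated at least one month earlier with 6-OHDA (200 μg icv) plus pargyline (50 mg/kg ip) and desmethylimipramine (25 mg/kg ip), giving about 90% brain DA depletion checked in representative animals. Test drug given sc; locomotor activity recorded for 30 min starting immediately after dosing.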

[6] = test system: Rattus norvegicus; assay: Inhibition of accumulation of DOPA in rat striatum, after intraperitoneal administration.; type: functional; details: ip
In short: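 Rats dosed ip 1 h before sacrifice; GBL (750 mg/kg ip) and NSD 1015 (100 mg/kg ip) given 30 and 25 min before sacrifice. Striatal DOPA measured by HPLC with electrochemical detection. ED50 is the dose giving half-maximal decrease in DOPA formation, from three to five dose levels with four to five rats per group.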

[7] = test system: Rattus norvegicus; assay: Inhibition of locomotor activity in rats, after sc injection after dosing for a period of 30 min; type: functional; details: 0.5 h
[8] = test system: Rattus norvegicus; assay: Reversal of reserpine induced depression in rats, after sc injection after dosing for a period of 30 min; type: functional; details: 0.5 h
In short: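 Normal rats given reserpine 5 mg/kg 24 h before testing, then test drug sc. Locomotor activity recorded for 30 min starting immediately after dosing. Locomotor stimulation read as reversal of reserpine-induced depression.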

[9] = test system: Monkey; assay: Effect on Inhibition of Sidman avoidance in squirrel monkeys when administered orally; type: functional; details: in Saimiri, po; in short: as §1

Compound	ED50 [1] [mg/kg]	EPS [2]	ED50 [3] [mg/kg]	inhibition in vivo at 2.5 mg/kg [4] [%]	ED50 [5] [mg/kg]	ED50 [6] [mg/kg]	ED50 [7] [mg/kg]	ED50 [8] [mg/kg]	ED50 [9] [mg/kg]
CSc1ccc2c(c1)N(CCC1CCCCN1C)c1ccccc1S2 (stereo not given) [THIORIDAZINE]	3.9	Active							
CCCN(CCCOc1cccc(N)c1)CCc1ccccc1			> 30	8					
CN(C)c1cccc(OCCCN2CCN(c3ccccc3)CC2)c1			9.2	21					
Nc1cccc(OCCCN2CCN(c3ccccn3)CC2)c1			9.2	46					
CN1CCc2cccc3c2[C@H]1Cc1ccc(O)c(O)c1-3 [APOMORPHINE]			> 30	100	0.006	0.3	0.021	0.096	
C1=C(c2ccccc2)CCN(CCCCc2c[nH]c3ccccc23)C1			4.8	100	0.4	2.2	0.64	> 30	
Nc1cccc(OCCCN2CCN(c3ccccc3)CC2)c1			10.3	85	> 30	12	1.8	> 30	8.5
CNc1cccc(OCCCN2CCN(c3ccccc3)CC2)c1			9.4	7					
Nc1cccc(OCCCN2CC=C(c3ccccc3)CC2)c1			12.1	89	0.13	7	0.35	> 30	
CCCN1CCC[C@H](c2cccc(O)c2)C1			> 30	100	0.6	7.2	8.8		

From ChEMBL document CHEMBL1124184, “Dopamine autoreceptor agonists as potential antipsychotics. 1. (Aminoalkoxy)anilines” (J Med Chem, 1988)
